# M1 antagonist – M1 muscarinic receptor (rat) antagonism | CHO-M1 cells, Fluo-4 calcium, ACh EC80 antagonist mode; active compounds read low | B-score at 10 µM | 64,000 tested, 3.4% active;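 active = calcium fluorescence response, raw or row-and-column corrected B-score, differing from the plate sample mean either way at a set confidence level, mostly lower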
# Target sequence (P08482 whole entry, looked up): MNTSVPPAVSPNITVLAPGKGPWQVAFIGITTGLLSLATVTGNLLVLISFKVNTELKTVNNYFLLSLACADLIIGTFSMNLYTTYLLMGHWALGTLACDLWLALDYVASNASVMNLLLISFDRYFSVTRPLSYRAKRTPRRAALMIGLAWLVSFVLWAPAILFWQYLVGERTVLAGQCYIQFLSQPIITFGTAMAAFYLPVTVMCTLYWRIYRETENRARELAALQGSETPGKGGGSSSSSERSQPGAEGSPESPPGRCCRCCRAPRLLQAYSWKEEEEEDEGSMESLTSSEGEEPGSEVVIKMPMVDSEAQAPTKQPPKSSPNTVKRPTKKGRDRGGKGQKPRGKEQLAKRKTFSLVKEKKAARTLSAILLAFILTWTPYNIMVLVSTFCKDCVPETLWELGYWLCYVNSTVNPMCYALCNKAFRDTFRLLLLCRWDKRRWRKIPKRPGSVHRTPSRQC
# M1 ag – activates the M1 muscarinic receptor; CHO-M1 cells, Fluo-4 calcium fluorescence, agonist mode; active compounds read high; 64,000 tested, 3% active; B-score at 10 µM; AID 626;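 active = fluorescence rise, raw or as B-score row- and column-corrected plate score, outside the 99.7% band of its plate's samples, either direction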
# MKP-1 inh – human dual specificity phosphatase 1 inhibition | recombinant MKP-1, OMFP hydrolysis fluorescence | inhibition, %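 (compounds tested at a single concentration somewhere between 10 and 100 µM)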 | 65,000 tested, 0.15% active | AID 374;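 active = inhibition above about 50%, limit read from the data; inconclusive = inhibition over screen mean plus 3 SD, below that limit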;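 also: 0% = DMSO max control wells and 100% = wells with enzyme stopped by NaOH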
# HEK293 NFkB inh – inhibitors of the PMA/ionomycin-induced NF-kB reporter in HEK293 cells; HEK-293 NF-kB luciferase reporter, luminescence; inhibition, % at 3 µM; 62,000 tested, 0.21% active; AID 465;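 active = inhibition above the mean of all tested compounds plus 3 SD, cut at about 40% in these data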;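 also: 0% = stimulated DMSO wells and 100% = 10 µM reference inhibitor 5653914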
#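 Signal: luciferase luminescence; Material: HEK-293 cells with stable firefly luciferase reporter driven by four HIV NF-kB elements; Probe or stimulus: PMA with ionomycin; Replication: tested once; Times: 1 h compound pretreatment, then 16 h stimulation at 37 °C, 5% CO2; Benchmarks: DMSO and 10 µM reference inhibitor; Evaluation: per-plate % inhibition versus controls.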
# HER2 expr 66K – lowers expression of human Her2 kinase; SKBR-3 HER2 protein level, AlphaScreen, 18-24 h; active compounds read low; HER2 level % of control, % at 10 µM; 65,000 tested, 0.69% active;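 active = HER2 level under 5% of the carrier-only control; inconclusive = no clear call, values can overlap the other calls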;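 also: 100% = DMSO carrier and 0% = 500 nM PU-H71 HSP90 inhibitor; lower value means stronger loss of Her2 protein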
# Cdc25B inh – human M-phase inducer phosphatase 2 inhibition. P30305. recombinant Cdc25B, OMFP fluorescence Ex485/Em525. inhibition, %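 (compounds tested at 10 µM final in the well)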. 65,000 tested, 0.1% active; in the data active = inhibition above about 50%
# M1 ag confirm – confirmation of rat M1 muscarinic receptor agonists; CHO-M1 cells, Fluo-4 calcium fluorescence, agonist mode; actives lie on both sides; 1,700 tested, 19% active; fluorescence change (max-min) at 10 µM; shares compounds with M1 ag; AID 1488;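 active = fluorescence change differs from the solvent-only DMSO control mean at a set confidence level in both duplicate runs; inconclusive = differs from solvent-only control mean in just one of two runs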;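 also: an EC20 dose of acetylcholine follows compound addition during the same imaging run; raw fluorescence intensity difference in instrument units with no normalization to controls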
# M4 ag counter – activates rat M4 receptor in counter-screen for M1 agonists; shares compounds with M1 ag; CHO M4/Gqi5 cells, Fluo-4 calcium fluorescence, agonist mode; actives lie on both sides; fluorescence change (max-min) at 10 µM; 1,700 tested, 9% active; AID 1741;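 active = fluorescence change differing from the plate's solvent-only control wells at 99.7% confidence in both duplicates, whether higher or lower; inconclusive = differs from solvent controls in only one of two duplicates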
# The depositor's hits bear a star; ? = inconclusive; . = not tested or not shown. An excerpt weighted towards active compounds, which were near 6.8% of everything screened.
SMILES,M1 antagonist,M1 ag,MKP-1 inh,HEK293 NFkB inh,HER2 expr 66K,Cdc25B inh,M1 ag confirm,M4 ag counter
CCNC(=O)C1CC(=O)N(Cc2ccc(F)cc2)C(=Nc2ccc(OC)cc2)S1 (configuration not stated),1.3,-0.68,-14,0,98,-10,.,.
O=C(NCc1ccc(F)cc1)N[C@@H](Cc1ccccc1)C(=O)O,0.61,0.4,-13,2,118,-20,.,.
COc1ccccc1N1CCN(C(=O)Cn2nc(C(F)(F)F)c3c2CCC3)CC1,-0.42,0.074,8,20,99,-19,.,.
CC1=CCC(C(=O)O)C(C(=O)O)C1 (configuration not stated),0.29,-2.5e-05,29,.,83,-2,.,.
Cc1cc(=O)oc2ccc(OC(=O)c3cccc(S(=O)(=O)N4CCOCC4)c3)cc12,-0.6,4.8*,-9,5,66,-5,?,-38
COc1ccccc1N1CCN(C(=O)c2cnn3cccnc23)CC1,-0.63,0.56,-1,7,90,0,.,.
CCc1nn2c(=O)cc(CSc3nc4sc5c(c4c(=O)n3C)CCCC5)nc2s1,-0.37,-0.91,9,22,124,2,.,.
O=C(NCCC1=CCCCC1)C1CCCN(c2nc3ccccc3o2)C1 (configuration not stated),-0.27,6.8*,27,14,92,-6,?,?
CC(C)(C)NC(=O)C1CCCN(S(=O)(=O)c2cccc3cccnc23)C1 (configuration not stated),1.5,-0.45,-6,18,108,-6,.,.
CCOC(=O)c1cc(-c2ccc(/C=N\n3cnnc3)o2)ccc1Cl,-0.34,4.9*,-2,18,114,8,-27*,-42
Cc1cnn(C(=O)c2ccccc2Br)c1,0.19,-0.17,0,5,75,0,.,.
Clc1ccc(-n2nnnc2-c2ccccc2)cc1,-0.45,3.3*,-1,12,122,-14,-26*,-49
CCn1c(C)nc2cc(S(=O)(=O)C(F)(F)C(F)C(F)(F)F)ccc21 (configuration not stated),-1.9,4.7*,4,10,107,-1,-7.4,?
Cc1nc2ccc(NC(=O)c3c(-c4ccccc4)noc3C)cc2s1,0.89,4.1*,9,0,127,-9,-28,-31
COc1ccc(S(=O)(=O)N(C)CC(=O)NCc2cccnc2)cc1C,-0.91,-0.56,-4,15,.,-11,.,.
Cc1ccc(S(=O)(=O)c2cc3c(=O)n4ccccc4nc3n(C)c2=N)cc1,-0.015,5.1*,-13,.,113,24,-11,?
CCOc1ccc(NC(=O)Nc2ccc3nccnc3c2)cc1,-0.85,9.6*,6,5,89,1,-7.6,-49
CC(C)(C)c1cc(CN2CCN(CCO)CC2)cc(C(C)(C)C)c1O,0.17,-0.64,4,19,93,-5,.,.
O=C(O)CCC(=O)NC1CCCCC1NC(=O)CCC(=O)O (configuration not stated),0.4,0.63,0,15,86,-15,.,.
CC12CC(NC(=O)N1c1cccc(C(=O)NCc3ccc4c(c3)OCO4)c1)c1cc(Cl)ccc1O2 (configuration not stated),-0.72,2.2*,32,0,48,4,?,-50
O=C(Nc1ccc(CN2CCOCC2)cc1)c1cc2ccccc2oc1=O,-0.91,-0.88,7,-23,93,2,.,.
CCn1c(=O)cc(OCC(=O)Nc2ccccc2N2CCN(C)CC2)c2ccccc21,-2,-0.041,-4,15,96,-5,.,.
COCC(C)n1c(C)cc(C(=O)CSc2nc3ccccc3c(=O)[nH]2)c1C (configuration not stated),0.74,2.8*,25,-4,74,-2,-15,-21
COc1ccc(C(C)=O)c(Oc2nc(CN3CCOCC3)nc3scc(-c4cccs4)c23)c1,-1.3,45*,36,15,89,-1,-14,-47
CCC(=O)c1ccc(OCC(O)Cn2c(C)nc3ccccc32)cc1 (configuration not stated),-0.93,6.8*,-2,32,98,4,-34*,-96
SMILES,M1 antagonist,M1 ag,MKP-1 inh,HEK293 NFkB inh,HER2 expr 66K,Cdc25B inh,M1 ag confirm,M4 ag counter
COCc1cc(C)nc2sc(C(=O)OC)c(N)c12,0.031,4.4*,-2,0,283,3,-5.9,-40
CN1/C(=N\O)c2cccc3cccc1c23,-0.5,6.9*,30,6,117,4,42,-2.9
Cc1ccc(-c2c(C(=O)N3CCOCC3)oc(=O)c3ccccc23)cc1,1.3,1.8,0,0,86,-13,.,.
Cn1nc(CC(=O)Nc2ccc3c(c2)OCCO3)c2ccccc2c1=O,-1.6,4.5*,2,32,80,-3,-0.85,-2.7
CN(C)S(=O)(=O)c1ccc2c(c1)c(=O)c(C(=O)N1CCOCC1)cn2C,0.88,0.57,5,5,81,-1,.,.
CC1=C(C(=O)Nc2ccccc2)C(c2ccc(C)o2)n2ncnc2N1 (configuration not stated),0.22,-0.39,-4,0,75,2,.,.
Cc1cc(C)n(-c2nncn2NC(=O)c2ccc(Cl)cc2O)n1,0.46,-0.54,20,2,127,-2,.,.
O=C(CN(c1ccc(F)cc1)S(=O)(=O)c1ccc2c(c1)OCCO2)N1CCOCC1,1,0.84,2,4,103,-10,.,.
CC1CC(C)CN(CCCNC(=O)c2ccc3c(c2)NC(=O)C(N2CCCCC2)S3)C1 (configuration not stated),-0.88,-0.02,-1,16,83,13,.,.
Cc1cc(Nc2nnnn2-c2ccccc2)n(-c2ccc(Cl)cc2)n1,0.033,-1.7,8,6,83,23,.,.
COC(=O)c1ccc(NC(=O)C2CCCN(S(=O)(=O)c3cnc[nH]3)C2)cc1 (configuration not stated),0.19,0.1,5,7,93,-8,.,.
CCOC(=O)c1ccc(NC(=O)CSc2nnc(Cn3c(=O)sc4ccccc43)n2C)cc1,0.19,2.3*,14,11,47,-9,3.5,-7
CCOc1ccccc1N1CCN(c2nc3ccccc3nc2C(C#N)C(=O)OC)CC1 (configuration not stated),-1.1,7.7*,9,.,158,22,?,-28
O=C(CCCn1c(=S)[nH]c2cc3c(cc2c1=O)OCO3)N1CCN(c2ccccc2)CC1,-0.62,3.2*,5,14,88,-13,?,-60
CCCCC(=O)Nc1ccc(C(=O)N2CCN(C)CC2)cc1,0.011,-0.63,5,-3,87,1,.,.
O=C(Nc1cccnc1)c1ccc2snnc2c1,-0.22,0.53,-16,-4,108,-20,.,.
CCN(CC)S(=O)(=O)c1ccc(C(=O)N2CCN=C2SC)cc1,0.14,16*,10,2,119,-4,?,-47
